From paper PMC4981499 (Nature, 2014) come the findings set out here.

Converted amounts (≈) assume the structure as drawn.

The term MIC denotes the lowest concentration that inhibits growth of the organism.

Assay [1] has as its system K. pneumoniae N11-2218. Nature of the assay: MIC. The conditions noted are these: meropenem alone; K. pneumoniae N11-2218 (CRE). The assay is classed as cell-based. In a few lines:
(§1)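 Checkerboard microdilution with 8 concentrations each of meropenem and test compound in serial ½ dilutions, run in duplicate, and the mean was used. MIC was the lowest concentration with no growth. Each FIC was the concentration in the presence of the co-compound in a no-growth well divided by that compound's MIC; the FIC index is the sum of the two FICs.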

Assay [2] has as its system E. coli BW25113. Nature of the assay: MIC. Format: cell-based. Conditions: Escherichia coli. The method, boiled down:
as §1

In assay [3] the test system is NDM-1-positive K. pneumoniae N11-2218. Nature of the assay: Mouse systemic infection, organ bacterial load. The assay is classed as in vivo, CD1 mice. Conditions: s.c., spleen burden 48 h after infection. The method, boiled down:
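Female CD1 mice, 7–9 weeks, infected i.p. with 2×10⁶ cfu K. pneumoniae N11-2218. Treated s.c. 30 minutes post infection with test compound, meropenem, their combination, or PBS. Euthanized at 48 h; spleen and liver were homogenized in PBS, serially diluted and plated on Brilliant Green agar for cfu counts.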

Assay [4] has the same test system. Nature of the assay: Mouse lethal systemic infection, survival. Format: in vivo, CD1 mice. The conditions noted are these: meropenem (10 mg/kg) alone or AMA (30 mg/kg) alone, single s.c. dose. In a few lines:
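Female CD1 mice, 7–9 weeks, randomized 5 per cage. Infected i.p. with 5×10⁷ cfu K. pneumoniae N11-2218. A single s.c. dose was given 30 minutes post infection: meropenem 10 mg/kg, test compound 30 mg/kg, their combination, or PBS. Mice were monitored for endpoint until day 4. Preparation, infection and processing were done by two independent investigators for blinding.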

Take `C[C@@H](O)[C@H]1C(=O)N2C(C(=O)O)=C(S[C@@H]3CN[C@H](C(=O)N(C)C)C3)[C@H](C)[C@H]12` [meropenem]: the MIC in assay [1] was 32 µg/mL (≈ 83.4 µM); in assay [2], 0.008 to 0.016 µg/mL (≈ 0.0209 to 0.0417 µM). Further, the “Response of infection to meropenem monotherapy” value in assay [3] is recorded as “resistant to meropenem monotherapy at doses below 50 mg/kg”. For the same compound, the “Prevention of lethal infection by monotherapy” value in assay [4] is on record as “unable to prevent lethal infection”.
